Results: ChEMBL document CHEMBL4699653, “Hydroxamate-Based Selective Macrophage Elastase (MMP-12) Inhibitors and Radiotracers for Molecular Imaging” (J Med Chem, 2020)
The source made the active and inactive calls. The calls are words filed in the database; no cut-off is given here.

Tests used:
[1] = target: Matrix metalloproteinase-9 (Homo sapiens, UniProt P14780); assay: Inhibition of human recombinant MMP9 using Mca-Lys-Pro-Leu-Gly-Leu-Dpa-Ala-Arg-NH2 substrate by spectrophotometry
Outline: (§1)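 Fluorogenic cleavage kinetics with 0.2–0.5 nM recombinant human MMP in 50 mM Tris/HCl pH 6.8 with 10 mM CaCl2 at 25 °C. […] Fluorescence is monitored. Ki is derived by the Horovitz–Levitski method, as the mean ± SD of three experiments.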

Matrilysin = target: T1, Matrilysin (Homo sapiens, UniProt P09237); assay: Inhibition of human recombinant MMP7 using Mca-Lys-Pro-Leu-Gly-Leu-Dpa-Ala-Arg-NH2 substrate by spectrophotometry; outline: as §1
T1 sequence (P09237 whole entry): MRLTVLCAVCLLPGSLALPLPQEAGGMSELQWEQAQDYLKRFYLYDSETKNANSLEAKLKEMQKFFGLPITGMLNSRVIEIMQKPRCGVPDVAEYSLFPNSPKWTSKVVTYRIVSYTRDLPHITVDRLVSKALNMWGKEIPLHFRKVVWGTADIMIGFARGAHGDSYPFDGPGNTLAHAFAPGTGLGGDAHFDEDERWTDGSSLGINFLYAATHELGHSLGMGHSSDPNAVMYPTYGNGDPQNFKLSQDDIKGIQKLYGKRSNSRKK

[2] = target: Macrophage metalloelastase (Homo sapiens, UniProt P39900); assay: Inhibition of human recombinant MMP12 using Mca-Lys-Pro-Leu-Gly-Leu-Dpa-Ala-Arg-NH2 substrate by spectrophotometry; outline: as §1
[3] = target: 72 kDa type IV collagenase (Homo sapiens, UniProt P08253); assay: Inhibition of human recombinant MMP2 using Mca-Lys-Pro-Leu-Gly-Leu-Dpa-Ala-Arg-NH2 substrate by spectrophotometry; outline: as §1
Collagenase 3 = Collagenase 3 (Homo sapiens, UniProt P45452); assay: Inhibition of human recombinant MMP13 using Mca-Lys-Pro-Leu-Gly-Leu-Dpa-Ala-Arg-NH2 substrate by spectrophotometry; outline: as §1
[4] = target: Macrophage metalloelastase (Mus musculus) (UniProt P34960); assay: Inhibition of mouse recombinant MMP12 using Mca-Lys-Pro-Leu-Gly-Leu-Dpa-Ala-Arg-NH2 substrate by spectrophotometry
Homo sapiens [5] = organism: Homo sapiens; assay: Selectivity index, ratio of Ki for inhibition of human recombinant MMP7 for Ki for inhibition of human recombinant MMP12
Homo sapiens [6] = organism: Homo sapiens; assay: Selectivity index, ratio of Ki for inhibition of human recombinant MMP13 for Ki for inhibition of human recombinant MMP12
Homo sapiens [7] = organism: Homo sapiens; assay: Selectivity index, ratio of Ki for inhibition of human recombinant MMP9 for Ki for inhibition of human recombinant MMP12

Sequence of Macrophage metalloelastase (P39900 whole entry): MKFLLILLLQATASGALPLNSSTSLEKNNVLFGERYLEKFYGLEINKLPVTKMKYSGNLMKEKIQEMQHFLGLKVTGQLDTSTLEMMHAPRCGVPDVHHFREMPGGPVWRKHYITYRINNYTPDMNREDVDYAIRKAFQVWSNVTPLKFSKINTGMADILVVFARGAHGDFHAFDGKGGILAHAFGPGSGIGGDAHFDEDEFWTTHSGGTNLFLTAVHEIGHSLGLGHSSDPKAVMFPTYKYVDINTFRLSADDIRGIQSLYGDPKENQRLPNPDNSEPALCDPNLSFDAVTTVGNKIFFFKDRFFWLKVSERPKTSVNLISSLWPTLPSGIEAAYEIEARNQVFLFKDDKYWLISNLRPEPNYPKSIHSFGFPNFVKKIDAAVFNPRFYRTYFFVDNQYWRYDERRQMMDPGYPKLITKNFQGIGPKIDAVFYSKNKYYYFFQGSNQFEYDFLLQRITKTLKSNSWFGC
Sequence of Matrix metalloproteinase-9 (P14780 whole entry): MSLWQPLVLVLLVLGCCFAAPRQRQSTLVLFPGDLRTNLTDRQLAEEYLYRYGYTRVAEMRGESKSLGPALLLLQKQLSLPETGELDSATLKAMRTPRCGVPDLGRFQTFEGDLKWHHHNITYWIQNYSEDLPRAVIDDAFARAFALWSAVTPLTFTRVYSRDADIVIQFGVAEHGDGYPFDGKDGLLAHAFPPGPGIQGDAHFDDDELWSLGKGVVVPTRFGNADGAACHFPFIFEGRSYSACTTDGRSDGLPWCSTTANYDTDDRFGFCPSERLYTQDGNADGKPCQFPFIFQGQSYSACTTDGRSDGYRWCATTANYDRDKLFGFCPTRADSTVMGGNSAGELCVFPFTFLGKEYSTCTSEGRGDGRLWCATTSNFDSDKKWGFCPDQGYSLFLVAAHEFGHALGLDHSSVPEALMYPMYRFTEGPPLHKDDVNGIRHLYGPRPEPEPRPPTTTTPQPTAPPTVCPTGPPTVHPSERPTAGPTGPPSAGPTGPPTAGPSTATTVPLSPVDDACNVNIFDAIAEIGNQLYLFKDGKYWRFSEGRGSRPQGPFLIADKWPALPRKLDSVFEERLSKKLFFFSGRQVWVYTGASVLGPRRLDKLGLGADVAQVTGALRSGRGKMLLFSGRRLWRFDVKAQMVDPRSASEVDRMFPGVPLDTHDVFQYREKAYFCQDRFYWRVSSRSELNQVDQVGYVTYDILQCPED
Sequence of Macrophage metalloelastase (Mus musculus) (P34960 110-473 limits assumed): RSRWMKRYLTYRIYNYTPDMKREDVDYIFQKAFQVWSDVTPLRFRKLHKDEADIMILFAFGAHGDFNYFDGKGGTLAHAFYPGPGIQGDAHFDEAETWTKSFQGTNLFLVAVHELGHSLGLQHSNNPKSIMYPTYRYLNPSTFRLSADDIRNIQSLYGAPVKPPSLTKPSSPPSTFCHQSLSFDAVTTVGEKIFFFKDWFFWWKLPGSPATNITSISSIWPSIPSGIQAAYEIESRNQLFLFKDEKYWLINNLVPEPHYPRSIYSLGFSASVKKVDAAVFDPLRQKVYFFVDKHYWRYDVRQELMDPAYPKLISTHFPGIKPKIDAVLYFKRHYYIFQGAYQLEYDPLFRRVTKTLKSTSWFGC
Sequence of 72 kDa type IV collagenase (P08253 whole entry): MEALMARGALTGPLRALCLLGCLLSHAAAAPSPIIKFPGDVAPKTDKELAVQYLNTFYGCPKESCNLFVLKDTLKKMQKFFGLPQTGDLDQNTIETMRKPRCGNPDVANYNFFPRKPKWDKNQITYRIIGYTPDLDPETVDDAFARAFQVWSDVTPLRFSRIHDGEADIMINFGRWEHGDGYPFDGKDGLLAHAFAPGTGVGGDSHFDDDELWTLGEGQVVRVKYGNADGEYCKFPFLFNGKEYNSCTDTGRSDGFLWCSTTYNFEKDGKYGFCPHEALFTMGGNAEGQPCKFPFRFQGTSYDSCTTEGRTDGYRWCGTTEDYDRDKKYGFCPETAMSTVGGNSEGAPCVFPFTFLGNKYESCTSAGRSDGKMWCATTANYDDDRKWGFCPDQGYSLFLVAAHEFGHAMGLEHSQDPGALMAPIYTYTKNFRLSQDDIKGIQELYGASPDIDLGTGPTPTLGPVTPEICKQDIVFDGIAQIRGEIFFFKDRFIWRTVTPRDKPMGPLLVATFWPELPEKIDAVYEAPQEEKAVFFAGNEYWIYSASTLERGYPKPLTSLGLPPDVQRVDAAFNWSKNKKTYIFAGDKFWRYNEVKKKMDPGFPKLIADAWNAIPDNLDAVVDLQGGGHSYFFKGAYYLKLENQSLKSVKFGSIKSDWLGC

Structure (SMILES)	Ki [1] [nM]	Ki (Matrilysin) [nM]	Ki [2] [nM]	Ki [3] [nM]	Ki (Collagenase 3) [nM]	inhibition (qualitative) [4]	Ratio Ki (Homo sapiens [5])	Ratio Ki (Homo sapiens [6])	Ratio Ki (Homo sapiens [7])
CC(C)C[C@H](CC(=O)NO)C(=O)N[C@@H](Cc1ccccc1)C(=O)N[C@@H](CCC(=O)O)C(=O)NCCNC(=O)c1ccc(NN)nc1	1300	615	7.5	222	78	Active			
CC(C)C[C@H]1C(=O)N[C@H](C(=O)O)Cc2ccc(cc2)OCCC[C@@H]1C(=O)NO	1100	39	1.1	300	31	Active			
CC(C)C[C@H]1C(=O)N[C@H](C(=O)N[C@@H](CCC(=O)O)C(=O)O)Cc2ccc(cc2)OCCC[C@@H]1C(=O)NO	2110	14.6	1.2	396	89	Active	12	74	
CC(C)C[C@H](CC(=O)NO)C(=O)N[C@@H](Cc1ccc(OCCNC(=O)c2ccc(NN)nc2)cc1)C(=O)O	155	> 5000	8.9	> 5000	> 5000	Active			17

Further lines, results first:

Ki [1] [nM]	Ki (Matrilysin) [nM]	Ki [2] [nM]	Ki [3] [nM]	Ki (Collagenase 3) [nM]	inhibition (qualitative) [4]	Ratio Ki (Homo sapiens [5])	Ratio Ki (Homo sapiens [6])	Ratio Ki (Homo sapiens [7])	Structure (SMILES)
125	323	11.8	164	81	Active				CC(C)C[C@H](CC(=O)NO)C(=O)N[C@@H](Cc1ccccc1)C(=O)O
					Active				CNC(=O)[C@H](CCCNC(=N)N)NC(=O)[C@@H]1Cc2ccc(cc2)OCCC[C@H](C(=O)NO)[C@@H](CC(C)C)C(=O)N1
